# Assay results reported in ChEMBL document CHEMBL2062496, “Identification of a sirtuin 3 inhibitor that displays selectivity over sirtuin 1 and 2” (Eur J Med Chem, 2012).
# Activity calls are given as the source filed them. The rule behind the calls is not given here.
# Assays:
# SK-MEL-28 [1] = assay: Increase in superoxide level in human SK-MEL-28 cells maintained in medium containing GF and glucose at 100 uM after 24 hrs by DHE-based fluorescence ssay; format: functional, cell-based
# In short: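 Cells (SK-MEL-28) were kept 24 h in growth medium (DMEM + 10% serum) with or without 100 µM compound; antimycin was the positive control. They were labelled at 37 °C with DHE (10 µmol/L, 1% DMSO) in Locke's containing 5 mmol/L pyruvate for 40 min, stopped on ice and trypsinized. Flow-cytometric MFI of 10,000 cells, corrected for unlabelled autofluorescence; 3–4 separate experiments.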
# SK-MEL-28 [2] = assay: Increase in superoxide level in human SK-MEL-28 cells at 100 uM maintained in Locke's solution after 24 hrs by DHE-based fluorescence assay in absence of GF and glucose; format: functional, cell-based
# In short: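 SK-MEL-28 cells held 24 h in Locke's balanced saline without glucose or serum, with or without 100 µM compound; antimycin was the positive control. Cells were PBS-washed and labelled at 37 °C with DHE (10 µmol/L, 1% DMSO) in Locke's containing 5 mmol/L pyruvate for 40 min. They were then iced, trypsinized and read by FACS as MFI of 10,000 cells, autofluorescence-corrected; 3–4 separate experiments.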
# M14 = assay: Growth inhibition of human M14 cells assessed as cell growth at 10 uM after 48 hrs by MTT assay; values are per cent of control; settings: M14, 48 h
# A498 = assay: Growth inhibition of human A498 cells assessed as cell growth at 10 uM after 48 hrs by MTT assay; values are per cent of control; settings: A498, 48 h
# ACHN = assay: Growth inhibition of human ACHN cells assessed as cell growth at 10 uM after 48 hrs by MTT assay; values are per cent of control
# TK-10 = assay: Growth inhibition of human TK10 cells assessed as cell growth at 10 uM after 48 hrs by MTT assay; values are per cent of control; settings: TK-10, 48 h
# HOP-62 = assay: Growth inhibition of human HOP62 cells assessed as cell growth at 10 uM after 48 hrs by MTT assay; values are per cent of control; settings: HOP-62, 48 h
# SW-620 = assay: Growth inhibition of human SW620 cells assessed as cell growth at 10 uM after 48 hrs by MTT assay; values are per cent of control; settings: SW-620, 48 h
# SF-268 = assay: Growth inhibition of human SF268 cells assessed as cell growth at 10 uM after 48 hrs by MTT assay; values are per cent of control; settings: SF-268, 48 h
# SNB-19 = assay: Growth inhibition of human SNB19 cells assessed as cell growth at 10 uM after 48 hrs by MTT assay; values are per cent of control; settings: SNB-19, 48 h
# SK-OV-3 = assay: Growth inhibition of human SKOV3 cells assessed as cell growth at 10 uM after 48 hrs by MTT assay; values are per cent of control; settings: SK-OV-3, 48 h
# CAKI-1 = assay: Growth inhibition of human Caki1 cells assessed as cell growth at 10 uM after 48 hrs by MTT assay; values are per cent of control; settings: CAKI-1, 48 h
# HCT-116 = assay: Growth inhibition of human HCT116 cells assessed as cell growth at 10 uM after 48 hrs by MTT assay; values are per cent of control; settings: HCT-116, 48 h
# OVCAR-5 = assay: Growth inhibition of human OVCAR5 cells assessed as cell growth at 10 uM after 48 hrs by MTT assay; values are per cent of control; settings: OVCAR-5, 48 h
# OVCAR-8 = assay: Growth inhibition of human OVCAR8 cells assessed as cell growth at 10 uM after 48 hrs by MTT assay; values are per cent of control; settings: OVCAR-8, 48 h
# RXF 393 = assay: Growth inhibition of human RXF393 cells assessed as cell growth at 10 uM after 48 hrs by MTT assay; values are per cent of control; settings: RXF 393, 48 h
# COLO 205 = assay: Growth inhibition of human COLO205 cells assessed as cell growth at 10 uM after 48 hrs by MTT assay; values are per cent of control; settings: COLO 205, 48 h
# RPMI-8226 = assay: Growth inhibition of human RPMI8226 cells assessed as cell growth at 10 uM after 48 hrs by MTT assay; values are per cent of control; settings: RPMI-8226, 48 h
# NCI-H522 = assay: Growth inhibition of human NCI-H522 cells assessed as cell growth at 10 uM after 48 hrs by MTT assay; values are per cent of control; settings: NCI-H522, 48 h
# MDA-MB-435 = assay: Growth inhibition of human MDA-MB-435 cells assessed as cell growth at 10 uM after 48 hrs by MTT assay; values are per cent of control; settings: MDA-MB-435, 48 h
# MDA-MB-231 = assay: Growth inhibition of human MDA-MB-231 cells assessed as cell growth at 10 uM after 48 hrs by MTT assay; values are per cent of control; settings: MDA-MB-231, 48 h
smiles,measurement,setting,value
c1cncc(-c2cnn[nH]2)c1,Activity,SK-MEL-28 [1],Active
same,Activity,SK-MEL-28 [2],Active
same,"growth, % of control at 10 µM",M14,72.5%
same,"growth, % of control at 10 µM",A498,105%
same,"growth, % of control at 10 µM",ACHN,111%
same,"growth, % of control at 10 µM",TK-10,103%
same,"growth, % of control at 10 µM",HOP-62,90.9%
same,"growth, % of control at 10 µM",SW-620,106%
same,"growth, % of control at 10 µM",SF-268,113%
same,"growth, % of control at 10 µM",SNB-19,102%
same,"growth, % of control at 10 µM",SK-OV-3,48%
same,"growth, % of control at 10 µM",CAKI-1,95.1%
same,"growth, % of control at 10 µM",HCT-116,82.4%
same,"growth, % of control at 10 µM",OVCAR-5,100%
same,"growth, % of control at 10 µM",OVCAR-8,49.8%
same,"growth, % of control at 10 µM",RXF 393,98.6%
same,"growth, % of control at 10 µM",COLO 205,23.8%
same,"growth, % of control at 10 µM",RPMI-8226,66.9%
same,"growth, % of control at 10 µM",NCI-H522,101%
same,"growth, % of control at 10 µM",MDA-MB-435,56%
same,"growth, % of control at 10 µM",MDA-MB-231,103%
